The list is not random: actives were taken first. Their share in the collection is about 1.8%.
CHRM4 antagonist: human M4 muscarinic receptor antagonists, primary screen, CHO cells, Fluo-8 calcium fluorescence. 360,000 tested, 0.73% active. CHO-hM4 cells, ACh EC80. inhibition, % at 3 µM. Muscarinic acetylcholine receptor M4 (Homo sapiens), P08173;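 active = inhibition above its plate's cutoff, the mean inhibition of sample wells plus 3 SD, cut at about 27% in these data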;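 also: 0% = acetylcholine EC80 with DMSO and 100% = DMSO without agonist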
Target sequence (P08173 whole entry, looked up): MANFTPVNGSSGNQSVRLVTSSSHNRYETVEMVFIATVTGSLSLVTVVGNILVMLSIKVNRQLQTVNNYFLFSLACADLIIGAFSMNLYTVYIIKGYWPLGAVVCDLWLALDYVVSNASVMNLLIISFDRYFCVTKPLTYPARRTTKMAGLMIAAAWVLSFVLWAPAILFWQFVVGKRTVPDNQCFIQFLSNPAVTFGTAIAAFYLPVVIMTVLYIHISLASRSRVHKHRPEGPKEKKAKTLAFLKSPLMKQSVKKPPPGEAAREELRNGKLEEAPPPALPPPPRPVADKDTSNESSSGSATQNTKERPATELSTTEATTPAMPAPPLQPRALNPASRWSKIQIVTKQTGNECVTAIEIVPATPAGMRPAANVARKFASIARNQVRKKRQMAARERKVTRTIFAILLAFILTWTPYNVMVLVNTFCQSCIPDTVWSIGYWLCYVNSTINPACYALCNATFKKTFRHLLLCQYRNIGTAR
CHRM5 PAM: human M5 muscarinic receptor positive allosteric modulators, primary screen, CHO-K1 cells, Fluo-8 calcium fluorescence. Muscarinic acetylcholine receptor M5 (Homo sapiens), P08912. CHO-K1 hM5, ACh EC20 PAM; 0% = ACh EC20, 100% = ACh EC100. activation, % at 3 µM. 360,000 tested, 0.3% active. AID 624038, 2012;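 active = activation above the run cutoff, the mean activation of all test compounds plus 3 SD, cut at about 18% in these data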
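System: CHO-K1 hM5 cells. Reagent: acetylcholine, EC20 level. Compound dosing: single dose, 3 µM nominal final test concentration. Timing: Post-acetylcholine fluorescence recording 140 s. Detection: Fluo-8 calcium fluorescence. Read-out: % activation, ACh-normalized. Benchmarks: ACh EC20 and EC100 wells. Repeats: singlicate, one well per test compound.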
CHRM4 agonist: human M4 muscarinic receptor agonists, primary screen, CHO-K1 cells, Fluo-8 calcium fluorescence. CHO-K1 hM4/Gqi5; vehicle 0%, full acetylcholine response 100%. Muscarinic acetylcholine receptor M4 (Homo sapiens), P08173. activation, % at 3 µM. AID 624127, 2012. 360,000 tested, 0.14% active;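 active = activation above the run mean over all test wells plus 3 SD, cut at about 32% in these data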;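 also: peak over basal fluorescence ratio per well then scaled between controls; 0% = DMSO wells and 100% = acetylcholine at EC100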
CHRM5 antagonist: human M5 muscarinic receptor antagonists, primary screen, CHO cells, Fluo-8 calcium fluorescence. Muscarinic acetylcholine receptor M5 (Homo sapiens), P08912. CHO-hM5 cells, ACh EC80. inhibition, % at 3 µM. AID 624040, 2012. 360,000 tested, 0.59% active;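 active = inhibition above a per-plate cutoff, the mean of that plate's test compounds plus 3 SD, cut at about 27% in these data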;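 also: 0% = acetylcholine EC80 with DMSO and 100% = DMSO without agonist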
M4 PAM: human M4 muscarinic receptor positive allosteric modulators, primary screen, CHO-K1 cells, Fluo-8 calcium fluorescence | activation, % at 3 µM | 360,000 tested, 0.4% active | CHO-K1 hM4/Gqi5, ACh EC20; 0% = ACh EC20, 100% = maximal ACh | AID 624126, 2012;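 active = activation above its plate's cutoff, the mean activation of sample wells plus 3 SD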
CHRM5 agonist: human M5 muscarinic receptor agonists, primary screen, CHO-K1 cells, Fluo-8 calcium fluorescence | activation, % at 3 µM | Muscarinic acetylcholine receptor M5 (Homo sapiens), P08912 | 360,000 tested, 0.19% active | CHO-K1 hM5 cells; 0% DMSO wells, 100% maximal acetylcholine response;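 active = activation above the run's mean over test compounds plus 3 SD, cut at about 23% in these data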;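 also: signal is peak over basal fluorescence ratio across the kinetic read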
The depositor's hits bear a star; + = active, no number.

SMILES | CHRM4 antagonist | CHRM5 PAM | CHRM4 agonist | CHRM5 antagonist | M4 PAM | CHRM5 agonist
COc1ccc(-c2coc3c(C(=O)NCc4ccc(OC)c(OC)c4)cccc23)c(C)c1 | 37* | -15 | 16 | 36* | -10 | 6
Fc1ccc(-c2cc(C(F)(F)C(F)F)[nH]n2)cc1 | 6 | -9 | 28 | 13 | -12 | 32*
CC(O)[C@@H](C(=O)N1CCNCC1)n1cc(CCCCN)nn1 (some centres not stated) | 9 | -5 | + | -7 | -20 | 1
COc1ccccc1C(=O)COC(=O)c1cccs1 | -4 | 1 | 2 | 12 | 4 | -1
c1ccc2c(Nc3ccc4c(c3)OCCO4)c3c(nc2c1)CCCC3 | -4 | -20 | 2 | 44* | -10 | -9
CC[N+](CC)(CC#Cc1ccccc1)CC#Cc1ccccc1 | 23 | -31 | 0 | 31* | -48 | -22
COc1ccc(NC(=O)CCN=C2NS(=O)(=O)c3ccccc32)cc1S(=O)(=O)N(C)C | -7 | 4 | -1 | -4 | 10 | -1
O=C(COC(=O)COc1ccccc1)Nc1ccc(Br)cc1F | 7 | -2 | 1 | 10 | 14* | 5
CCN(CC)CCNC(=O)Cn1nc(-c2ccc(C)cc2)ccc1=O | 11 | 5 | 1 | -4 | 1 | -2
CC(C)(C)C(=O)Nc1cccc(-c2nc3ccccc3c(=O)o2)c1 | -7 | 0 | -2 | 1 | 3 | 5
O=C(NCc1ccco1)c1nnc(Cc2ccc(Cl)cc2)o1 | 39* | 1 | -2 | 1 | -6 | -2
O=C(NCCN1CCN(c2cccc(Cl)c2)CC1)Nc1ccccc1 | 2 | -7 | 5 | 1 | -13 | -4
CN(c1ccccc1)S(=O)(=O)c1cccc(NC(=O)CSc2nncs2)c1 | 27* | -17 | 15 | 25 | -24 | 8
CC(C)NC(=O)c1ccc2c(=O)n(C3CCCC3)c(=S)[nH]c2c1 | 4 | 1 | 0 | -1 | 7 | -2
CN(CC(=O)Nc1ccccc1C(=O)NC1CC1)Cc1ccco1 | 5 | -4 | 0 | 6 | 1 | -2
CN(C)c1nn(C(=O)Nc2cccc(C(F)(F)F)c2)cc1-c1ccccc1 | 27* | -15 | 17 | 36* | -16 | 5
Cc1cc2nc(NCCCO)n(CC(=O)c3cc(C(C)(C)C)c(O)c(C(C)(C)C)c3)c2cc1C | -1 | 7 | 3 | 3 | 12 | 4
CC(C)Cn1c(N)c(C(=O)COC(=O)CCc2nc3ccccc3c(=O)[nH]2)c(=O)n(C)c1=O | 4 | -13 | 13 | 6 | 7 | 5
CC(=NNc1nc2ccccc2o1)c1cc2ccccc2cn1 | 33* | -16 | 11 | 28* | 0 | 8
CC(C)N1CCC(N2CCN(Cc3cc(F)ccc3-n3cccn3)CC2CCO)CC1 (configuration not stated) | -18 | 22* | 1 | -7 | 18 | -9
O=C1NC(=O)C2(CCCC2c2ccccc2)N1 (configuration not stated) | -4 | 10 | 1 | 7 | 2 | -1
COC(=O)c1sc(C(C)(C)C)cc1CS(=O)(=O)c1ccccn1 | -15 | 22* | 3 | -18 | -4 | 9
COCCCN1CN(S(=O)(=O)c2ccc(C)cc2C)c2nc3ccccc3nc21 | -9 | 21* | 4 | -7 | 4 | 0
O=C(O)c1cc(C(=O)O)cc(N2C(=O)CSC2=S)c1 | 5 | 13 | 1 | -8 | 17* | -6
CS(=O)(=O)c1ccc2nc(NC(=O)Nc3ccc(Cl)c(Cl)c3)sc2c1 | -13 | 0 | 2 | -5 | 8 | 0
SMILES | CHRM4 antagonist | CHRM5 PAM | CHRM4 agonist | CHRM5 antagonist | M4 PAM | CHRM5 agonist
Cc1coc2c1c(C)cc1oc(=O)c(CC(=O)N[C@@H](C)C(=O)O)c(C)c12 | 14 | 0 | 2 | 6 | -4 | -2
CN(c1ccccc1)S(=O)(=O)c1cccc(NC(=O)CSc2nnc(N)s2)c1 | 11 | -17 | 13 | 16 | -14 | 4
Cc1nc(C)c(C(=O)N2CCCC(C(=O)c3ccc4ccccc4c3)C2)s1 (configuration not stated) | -5 | -4 | 9 | 11 | -7 | 1
CCCCCC1CCC(C(=O)NCCN2CCOCC2)CC1 (configuration not stated) | -2 | -5 | 3 | 7 | -5 | -4
Cc1cc(=O)[nH]c(SCC(=O)N2CCCCC2)n1 | -17 | -1 | 1 | 8 | 2 | 0
O=C(CCCC(=O)N1CCCC1)N1CCCC1 | -12 | 3 | 0 | -6 | 6 | -4
COCCNC(=O)/C(C#N)=C/c1c(N2CCCCCC2)nc2ccccn2c1=O | 99* | -5 | 0 | 1 | -16 | -4
Cc1cc(OCC(=O)Nc2ccncc2)c(C)cc1Br | 24 | -20 | 17 | 34* | -2 | 13
Cc1cccc(NCC(=O)N/N=C\c2c[nH]c3ccccc23)c1 | 28* | -8 | 4 | 11 | -11 | -6
O=C(OCc1cn([C@@H]2CN(Cc3cccs3)[C@@H](c3ccccc3)C[C@H]2O)nn1)c1ccccc1 | -1 | 3 | 11 | -9 | -5 | 1
CC(=O)OC[C@H]1O[C@@H](Oc2cc(O)cc3oc(-c4ccc(O)cc4)cc(=O)c23)[C@H](O[C@@H]2O[C@@H](C)[C@H](O)[C@@H](O)[C@H]2O)[C@@H](O)[C@@H]1O | -23 | 11 | 1 | -1 | 9 | 2
CC(Oc1ccc2cc(-c3ccccc3)c(=O)oc2c1)C(=O)NCC1CCC(C(=O)O)CC1 (configuration not stated) | -2 | 3 | 0 | 1 | 4 | 0
Cc1ccc(OCc2cc(C(=O)N3CCN(C4CCCCC4)CC3)no2)cc1C | 4 | -5 | 5 | 9 | -6 | -7
Cc1sc2ncnc(N/N=C/c3ccccc3O)c2c1C | -20 | 0 | 1 | -3 | 30* | 0
COc1cc2c(cc1NC(=O)C(C)Sc1ccc(NC(C)=O)cc1)oc1ccccc12 (configuration not stated) | 18 | -18 | 15 | 30* | -14 | 6

Screening data (PubChem)
